Source: ChEMBL document CHEMBL1641492, “Design, synthesis and biological evaluation of novel L-lysine ureido derivatives as aminopeptidase N inhibitors” (Bioorg Med Chem, 2011)

Biological target: T1, Aminopeptidase N (Sus scrofa, UniProt P15145)
T1 sequence (P15145 whole entry): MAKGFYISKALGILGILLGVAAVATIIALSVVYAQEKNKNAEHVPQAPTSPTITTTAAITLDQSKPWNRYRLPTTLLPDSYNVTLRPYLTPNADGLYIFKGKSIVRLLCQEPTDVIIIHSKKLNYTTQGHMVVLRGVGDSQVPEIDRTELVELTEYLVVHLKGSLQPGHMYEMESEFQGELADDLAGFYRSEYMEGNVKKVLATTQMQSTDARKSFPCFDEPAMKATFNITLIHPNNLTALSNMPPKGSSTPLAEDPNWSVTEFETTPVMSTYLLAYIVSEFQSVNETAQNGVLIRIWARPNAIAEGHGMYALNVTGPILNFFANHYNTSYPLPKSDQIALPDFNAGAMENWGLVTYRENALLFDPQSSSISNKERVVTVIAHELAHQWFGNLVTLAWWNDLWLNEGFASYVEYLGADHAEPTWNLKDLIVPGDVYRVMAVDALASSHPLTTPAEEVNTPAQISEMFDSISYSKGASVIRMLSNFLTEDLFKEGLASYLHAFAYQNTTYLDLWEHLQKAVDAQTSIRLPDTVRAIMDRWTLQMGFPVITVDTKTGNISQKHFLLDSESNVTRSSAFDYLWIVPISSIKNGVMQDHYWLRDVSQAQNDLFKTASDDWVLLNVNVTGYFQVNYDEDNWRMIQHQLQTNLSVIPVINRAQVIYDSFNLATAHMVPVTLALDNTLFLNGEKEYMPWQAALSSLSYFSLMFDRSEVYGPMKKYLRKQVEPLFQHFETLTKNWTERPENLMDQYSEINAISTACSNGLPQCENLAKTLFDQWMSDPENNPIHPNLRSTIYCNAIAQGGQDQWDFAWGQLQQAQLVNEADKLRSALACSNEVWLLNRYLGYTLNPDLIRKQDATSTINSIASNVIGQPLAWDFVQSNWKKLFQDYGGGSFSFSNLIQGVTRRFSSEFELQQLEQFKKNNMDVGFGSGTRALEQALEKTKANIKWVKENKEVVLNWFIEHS
Test: Inhibition of porcine kidney microsomal APN after 10 mins at room temperature by spectrophotometry
Settings: not given
How it was run: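 Porcine kidney microsomal aminopeptidase (lyophilized, 15–25 units/mg protein), 6 µg/mL final, preincubated with inhibitor 10 min at room temperature. Substrate L-Leu-p-nitroanilide, 50 mM PBS pH 7.2, 37 °C. Inhibitor solutions in assay buffer adjusted to pH 7.5. IC50 as mean ± SD of three independent assays.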

| Compound | IC50 |
| --- | --- |
| COC(=O)[C@H](CCCCNC(=O)OCc1ccccc1)NC(=O)N[C@@H](CC(C)C)C(=O)OC | > 50 µM |
| COC(=O)[C@H](CCCCNC(=O)OCc1ccccc1)NC(=O)NCc1ccccc1 | > 50 µM |
| COC(=O)[C@H](CCCCNC(=O)OCc1ccccc1)NC(=O)NC(C)(C)C | > 50 µM |
| CC(C)(C)NC(=O)N[C@@H](CCCCNC(=O)OCc1ccccc1)C(=O)NO | > 50 µM |
| CSCC[C@H](NC(=O)N[C@@H](CCCCNC(=O)OCc1ccccc1)C(=O)NO)C(=O)NO | 14.4 µM |
| CC(C)C[C@H](NC(=O)N[C@@H](CCCCNC(=O)OCc1ccccc1)C(=O)NO)C(=O)NO | 4.51 µM |
| CC[C@@H](C)[C@H](NC(=O)N[C@@H](CCCCNC(=O)OCc1ccccc1)C(=O)OC)C(=O)OC | > 50 µM |
| COC(=O)[C@H](CCCCNC(=O)OCc1ccccc1)NC(=O)N[C@H](C(=O)OC)C(C)C | > 50 µM |
| COC(=O)[C@H](C)NC(=O)N[C@@H](CCCCNC(=O)OCc1ccccc1)C(=O)OC | > 50 µM |
| COC(=O)[C@H](CCCCNC(=O)OCc1ccccc1)NC(=O)N[C@@H](Cc1ccccc1)C(=O)OC | > 50 µM |
| CC(C)[C@H](NC(=O)N[C@@H](CCCCNC(=O)OCc1ccccc1)C(=O)O)C(=O)O | > 50 µM |
| CC[C@@H](C)[C@H](NC(=O)N[C@@H](CCCCNC(=O)OCc1ccccc1)C(=O)NO)C(=O)NO | > 50 µM |
| C[C@H](NC(=O)N[C@@H](CCCCNC(=O)OCc1ccccc1)C(=O)NO)C(=O)NO | 19.9 µM |
| CSCC[C@H](NC(=O)N[C@@H](CCCCNC(=O)OCc1ccccc1)C(=O)O)C(=O)O | > 50 µM |
| COC(=O)CNC(=O)N[C@@H](CCCCNC(=O)OCc1ccccc1)C(=O)OC | > 50 µM |
| COC(=O)[C@H](CCCCNC(=O)OCc1ccccc1)NC(=O)N[C@@H](CCSC)C(=O)OC | > 50 µM |
| O=C(N[C@@H](CCCCNC(=O)OCc1ccccc1)C(=O)O)N[C@@H](Cc1ccccc1)C(=O)O | > 50 µM |
| C[C@H](NC(=O)N[C@@H](CCCCNC(=O)OCc1ccccc1)C(=O)O)C(=O)O | > 50 µM |
| COC(=O)[C@H](CCCCNC(=O)OCc1ccccc1)NC(=O)NCCc1ccccc1 | > 50 µM |
| O=C(NCc1ccccc1)N[C@@H](CCCCNC(=O)OCc1ccccc1)C(=O)NO | 16.4 µM |
| O=C(N[C@@H](CCCCNC(=O)OCc1ccccc1)C(=O)NO)N[C@@H](Cc1ccccc1)C(=O)NO | 14.5 µM |
| O=C(O)CNC(=O)N[C@@H](CCCCNC(=O)OCc1ccccc1)C(=O)O | > 50 µM |
| CC(C)C[C@H](NC(=O)N[C@@H](CCCCNC(=O)OCc1ccccc1)C(=O)O)C(=O)O | > 50 µM |
| O=C(NCCc1ccccc1)N[C@@H](CCCCNC(=O)OCc1ccccc1)C(=O)NO | > 50 µM |
| CC[C@@H](C)[C@H](NC(=O)N[C@@H](CCCCNC(=O)OCc1ccccc1)C(=O)O)C(=O)O | > 50 µM |
| O=C(CNC(=O)N[C@@H](CCCCNC(=O)OCc1ccccc1)C(=O)NO)NO | 20.4 µM |

Test system: not listed separately
Test: Antiproliferative activity against human ES2 cells after 48 hrs by MTT assay
Type: functional, cell-based
Settings: ES-2, 48 h
How it was run: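 ES-2 human cells seeded at 5000 per well, adhered 10 h, then exposed to 2500, 500, 100, 20 and 4 µg/mL compound for 48 h. MTT 0.5% solution added, 4 h further incubation, formazan dissolved in DMSO, absorbance at 570 nm. Three independent experiments, mean with SE.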

| Compound | IC50 |
| --- | --- |
| CSCC[C@H](NC(=O)N[C@@H](CCCCNC(=O)OCc1ccccc1)C(=O)NO)C(=O)NO | 356 µM |
| CC(C)C[C@H](NC(=O)N[C@@H](CCCCNC(=O)OCc1ccccc1)C(=O)NO)C(=O)NO | 291 µM |
| C[C@H](NC(=O)N[C@@H](CCCCNC(=O)OCc1ccccc1)C(=O)NO)C(=O)NO | 415 µM |
| O=C(N[C@@H](CCCCNC(=O)OCc1ccccc1)C(=O)NO)N[C@@H](Cc1ccccc1)C(=O)NO | 395 µM |
| CC(C)C[C@H](NC(=O)[C@@H](O)[C@H](N)Cc1ccccc1)C(=O)O [UBENIMEX] | 332 µM |
